Results: ChEMBL document CHEMBL1128202, “Identification of a series of 3-(benzyloxy)-1-azabicyclo[2.2.2]octane human NK1 antagonists” (J Med Chem, 1995)
pIC50: −log10 of the molar value.

Columns and labels:
Substance-P receptor = Substance-P receptor (Homo sapiens, UniProt P25103); assay: Inhibition of binding of [125I]SP to the CHO cell line expressing human Tachykinin receptor 1; format: cell-based
Cavia porcellus [1] = assay: Inhibition of SP-induced extravasation in the skin of guinea pig after oral administration of a dose of 10 (ug/kg); format: functional
Outline: (§1)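 Guinea pigs given test compound (po or ip); dorsal skin shaved and Evans blue (0.5 mL, 2.5 g/100 mL saline) injected iv. 10 min later, SP (0.5 pmol in 0.1% HSA saline) injected intradermally; 1 h exposure, then CO2 euthanasia. 6-mm punch biopsies of injection sites; dye extracted overnight in formamide at 45 °C. Read-out: % inhibition of Evans blue leakage.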

Cavia porcellus [2] = assay: Inhibition of SP-induced extravasation in the skin of guinea pig after […] administration of a dose of 10 (ug/kg); format: functional; outline: as §1
Cavia porcellus [3] = assay: Inhibition of SP-induced extravasation in the skin of guinea pig after intraperitoneal administration of a dose of 3 (ug/kg); format: functional; outline: as §1
Cavia porcellus [4] = assay: Inhibition of SP-induced extravasation in the skin of guinea pig after intraperitoneal administration of a dose of 10 (ug/kg); format: functional; outline: as §1
Cavia porcellus [5] = assay: Inhibition of SP-induced extravasation in the skin of guinea pig after intraperitoneal administration of a dose of 1 (ug/kg); format: functional; outline: as §1
Cavia porcellus [6] = assay: Inhibition of SP-induced extravasation in the skin of guinea pig after intraperitoneal administration of a dose of 30 (ug/kg); format: functional; outline: as §1

Substance-P receptor, sequence (P25103 whole entry): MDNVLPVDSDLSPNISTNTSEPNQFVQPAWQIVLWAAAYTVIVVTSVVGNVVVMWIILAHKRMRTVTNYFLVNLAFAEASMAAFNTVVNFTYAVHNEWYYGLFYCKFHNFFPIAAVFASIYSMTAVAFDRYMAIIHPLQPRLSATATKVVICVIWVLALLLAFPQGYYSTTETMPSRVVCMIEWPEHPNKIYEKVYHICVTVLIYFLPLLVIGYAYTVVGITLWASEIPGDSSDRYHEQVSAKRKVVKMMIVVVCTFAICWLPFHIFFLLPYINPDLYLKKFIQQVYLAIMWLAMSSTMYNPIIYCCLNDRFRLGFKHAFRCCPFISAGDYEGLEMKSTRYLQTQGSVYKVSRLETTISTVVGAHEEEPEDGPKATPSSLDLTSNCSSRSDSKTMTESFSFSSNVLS

**Q.** With `FC(F)(F)c1cc(COC2C3CCN(CC3)C2C(c2ccccc2)C2CCCCC2)cc(C(F)(F)F)c1` (stereo not given) as the molecule, how does the pIC50 (Substance-P receptor) read?
**A.** Its pIC50 is 8.12.

**Q.** How did the pIC50 (Substance-P receptor) turn out when `Clc1cccc(COC2C3CCN(CC3)C2C(c2ccccc2)c2ccccc2)c1` (stereo not given) was run?
**A.** The pIC50 was 7.21.

**Q.** `Cc1ccc(C)c(COC2C3CCN(CC3)C2C(c2ccccc2)c2ccccc2)c1` (stereo not given) was tested. Which pIC50 (Substance-P receptor) did it give?
**A.** The pIC50 was 7.44.

**Q.** How did the pIC50 (Substance-P receptor) turn out when `FC(F)(F)c1ccc(COC2C3CCN(CC3)C2C(c2ccccc2)c2ccccc2)cc1` (stereo not given) was run?
**A.** Its pIC50 is 6.43.

**Q.** How did the pIC50 (Substance-P receptor) turn out when `Clc1ccc(COC2C3CCN(CC3)C2C(c2ccccc2)c2ccccc2)cc1` (stereo not given) was run?
**A.** The pIC50 was 6.38.

**Q.** With `c1ccc(COC2C3CCN(CC3)C2C(c2ccccc2)c2ccccc2)cc1` (stereo not given) as the molecule, how does the pIC50 (Substance-P receptor) read?
**A.** The pIC50 was 6.96.

**Q.** With `Cc1ccc(COC2C3CCN(CC3)C2C(c2ccccc2)c2ccccc2)cc1` (stereo not given) as the molecule, how does the pIC50 (Substance-P receptor) read?
**A.** The pIC50 was 6.61.

**Q.** How did the pIC50 (Substance-P receptor) turn out when `FC(F)(F)c1cc(COC2C3CCN(CC3)C2Cc2ccccc2)cc(C(F)(F)F)c1` (stereo not given) was run?
**A.** Its pIC50 is 6.99.

**Q.** `Brc1ccccc1COC1C2CCN(CC2)C1C(c1ccccc1)c1ccccc1` (stereo not given) was tested. Which pIC50 (Substance-P receptor) did it give?
**A.** The pIC50 was 7.43.

**Q.** With `Fc1cc(F)cc(COC2C3CCN(CC3)C2C(c2ccccc2)c2ccccc2)c1` (stereo not given) as the molecule, how does the pIC50 (Substance-P receptor) read?
**A.** Its pIC50 is 7.48.

**Q.** `FC(F)(F)c1cccc(COC2C3CCN(CC3)C2C(c2ccccc2)c2ccccc2)c1` (stereo not given) was tested. Which pIC50 (Substance-P receptor) did it give?
**A.** The pIC50 was 6.52.

**Q.** `N#Cc1ccc(COC2C3CCN(CC3)C2C(c2ccccc2)c2ccccc2)cc1` (stereo not given) was tested. Which pIC50 (Substance-P receptor) did it give?
**A.** Its pIC50 is 6.02.

**Q.** With `Fc1ccccc1COC1C2CCN(CC2)C1C(c1ccccc1)c1ccccc1` (stereo not given) as the molecule, how does the pIC50 (Substance-P receptor) read?
**A.** The pIC50 was 7.03.

**Q.** With `Fc1cccc(COC2C3CCN(CC3)C2C(c2ccccc2)c2ccccc2)c1` (stereo not given) as the molecule, how does the pIC50 (Substance-P receptor) read?
**A.** Its pIC50 is 7.43.

**Q.** `Clc1ccccc1COC1C2CCN(CC2)C1C(c1ccccc1)c1ccccc1` (stereo not given) was tested. Which pIC50 (Substance-P receptor) did it give?
**A.** The pIC50 was 7.10.

**Q.** `Cc1ccc(COC2C3CCN(CC3)C2C(c2ccccc2)c2ccccc2)cc1C` (stereo not given) was tested. Which pIC50 (Substance-P receptor) did it give?
**A.** Its pIC50 is 6.76.

**Q.** `Fc1ccc(COC2C3CCN(CC3)C2C(c2ccccc2)c2ccccc2)cc1` (stereo not given) was tested. Which pIC50 (Substance-P receptor) did it give?
**A.** The pIC50 was 6.60.

**Q.** With `Fc1ccc(F)c(COC2C3CCN(CC3)C2C(c2ccccc2)c2ccccc2)c1` (stereo not given) as the molecule, how does the pIC50 (Substance-P receptor) read?
**A.** The pIC50 was 6.97.

**Q.** How did the pIC50 (Substance-P receptor) turn out when `Cc1cc(C)cc(COC2C3CCN(CC3)C2Cc2ccccc2)c1` (stereo not given) was run?
**A.** The pIC50 was 6.97.

**Q.** How did the pIC50 (Substance-P receptor) turn out when `FC(F)(F)c1ccccc1COC1C2CCN(CC2)C1C(c1ccccc1)c1ccccc1` (stereo not given) was run?
**A.** The pIC50 was 7.17.

**Q.** With `c1ccc(Oc2cccc(COC3C4CCN(CC4)C3C(c3ccccc3)c3ccccc3)c2)cc1` (stereo not given) as the molecule, how does the pIC50 (Substance-P receptor) read?
**A.** Its pIC50 is 7.21.

**Q.** How did the pIC50 (Substance-P receptor) turn out when `COc1cccc(COC2C3CCN(CC3)C2C(c2ccccc2)c2ccccc2)c1` (stereo not given) was run?
**A.** Its pIC50 is 7.25.

**Q.** `Cc1cc(I)cc(COC2C3CCN(CC3)C2C(c2ccccc2)c2ccccc2)c1` (stereo not given) was tested. Which pIC50 (Substance-P receptor) did it give?
**A.** The pIC50 was 9.49.

**Q.** `FC(F)(F)c1cc(CO[C@@H]2C3CCN(CC3)[C@H]2C(c2ccccc2)c2ccccc2)cc(C(F)(F)F)c1` was tested. Which pIC50 (Substance-P receptor) did it give?
**A.** Its pIC50 is 6.90.

**Q.** How did the pIC50 (Substance-P receptor) turn out when `FC(F)(F)c1cc(CO[C@@H]2C3CCN(CC3)[C@@H]2C(c2ccccc2)c2ccccc2)cc(C(F)(F)F)c1` was run?
**A.** The pIC50 was 6.52.

**Q.** And the Inhibition (Cavia porcellus [1])?
**A.** The Inhibition was -17%.

**Q.** With `Cc1cc(COC2C3CCN(CC3)C2C(c2ccccc2)c2ccccc2)cc([Si](C)(C)C)c1` (stereo not given) as the molecule, how does the pIC50 (Substance-P receptor) read?
**A.** The pIC50 was 9.05.

**Q.** How did the pIC50 (Substance-P receptor) turn out when `N#Cc1ccccc1COC1C2CCN(CC2)C1C(c1ccccc1)c1ccccc1` (stereo not given) was run?
**A.** The pIC50 was 7.07.

**Q.** With `Cc1ccccc1COC1C2CCN(CC2)C1C(c1ccccc1)c1ccccc1` (stereo not given) as the molecule, how does the pIC50 (Substance-P receptor) read?
**A.** The pIC50 was 6.82.

**Q.** With `Cc1cccc(COC2C3CCN(CC3)C2C(c2ccccc2)c2ccccc2)c1` (stereo not given) as the molecule, how does the pIC50 (Substance-P receptor) read?
**A.** Its pIC50 is 7.70.

**Q.** How did the pIC50 (Substance-P receptor) turn out when `N#Cc1cccc(COC2C3CCN(CC3)C2C(c2ccccc2)c2ccccc2)c1` (stereo not given) was run?
**A.** Its pIC50 is 6.90.

**Q.** `c1ccc(CN[C@H]2C3CCN(CC3)[C@H]2C(c2ccccc2)c2ccccc2)cc1` was tested. Which pIC50 (Substance-P receptor) did it give?
**A.** The pIC50 was 10.07.

**Q.** `O=[N+]([O-])c1cccc(COC2C3CCN(CC3)C2C(c2ccccc2)c2ccccc2)c1` (stereo not given) was tested. Which pIC50 (Substance-P receptor) did it give?
**A.** The pIC50 was 6.71.

**Q.** With `FC(F)(F)c1cc(CO[C@H]2C3CCN(CC3)[C@@H]2C(c2ccccc2)c2ccccc2)cc(C(F)(F)F)c1` as the molecule, how does the pIC50 (Substance-P receptor) read?
**A.** Its pIC50 is 9.70.

**Q.** And the Inhibition (Cavia porcellus [1])?
**A.** Its Inhibition is 70%.

**Q.** How did the pIC50 (Substance-P receptor) turn out when `Clc1cc(Cl)cc(COC2C3CCN(CC3)C2C(c2ccccc2)c2ccccc2)c1` (stereo in doubt; 67) was run?
**A.** The pIC50 was 8.46.

**Q.** How did the pIC50 (Substance-P receptor) turn out when `Clc1cc(Cl)cc(COC2C3CCN(CC3)C2C(c2ccccc2)c2ccccc2)c1` (stereo in doubt; 68) was run?
**A.** The pIC50 was 8.05.

**Q.** With `FC(F)(F)c1cc(COC2C3CCN(CC3)C2C(c2ccccc2)c2ccccc2)cc(C(F)(F)F)c1` (stereo in doubt; 69) as the molecule, how does the pIC50 (Substance-P receptor) read?
**A.** Its pIC50 is 8.80.

**Q.** `FC(F)(F)c1cc(COC2C3CCN(CC3)C2C(c2ccccc2)c2ccccc2)cc(C(F)(F)F)c1` (stereo in doubt; 70) was tested. Which pIC50 (Substance-P receptor) did it give?
**A.** Its pIC50 is 8.57.

**Q.** Which results are given for `Cc1cc(C)cc(COC2C3CCN(CC3)C2C(c2ccccc2)c2ccccc2)c1` (stereo in doubt; 72)?
**A.** pIC50 (Substance-P receptor): 9.05; Inhibition (Cavia porcellus [1]): 45%

**Q.** Which Inhibition (Cavia porcellus [2]) does the source give for `Cc1cc(C)cc(COC2C3CCN(CC3)C2C(c2ccccc2)c2ccccc2)c1` (stereo in doubt; 73) here?
**A.** The Inhibition was 89%.

**Q.** And the pIC50 (Substance-P receptor)?
**A.** The pIC50 was 9.59.

**Q.** And the Inhibition (Cavia porcellus [1])?
**A.** The Inhibition was 40%.

**Q.** `COc1cc(COC2C3CCN(CC3)C2C(c2ccccc2)c2ccccc2)cc(OC)c1` (stereo in doubt; 75) was tested. Which pIC50 (Substance-P receptor) did it give?
**A.** The pIC50 was 8.03.

**Q.** With `COc1cc(COC2C3CCN(CC3)C2C(c2ccccc2)c2ccccc2)cc(OC)c1` (stereo in doubt; 76) as the molecule, how does the pIC50 (Substance-P receptor) read?
**A.** Its pIC50 is 8.08.

**Q.** With `COc1cc(C)cc(COC2C3CCN(CC3)C2C(c2ccccc2)c2ccccc2)c1` (stereo in doubt; 77) as the molecule, how does the pIC50 (Substance-P receptor) read?
**A.** Its pIC50 is 8.72.

**Q.** With `COc1cc(C)cc(COC2C3CCN(CC3)C2C(c2ccccc2)c2ccccc2)c1` (stereo in doubt; 78) as the molecule, how does the pIC50 (Substance-P receptor) read?
**A.** The pIC50 was 8.82.

**Q.** With `Cc1cc(C)cc(COC2C3CCN(CC3)C2C(Cc2ccccc2)c2ccccc2)c1` (stereo in doubt; 85) as the molecule, how does the pIC50 (Substance-P receptor) read?
**A.** The pIC50 was 8.49.

**Q.** How did the pIC50 (Substance-P receptor) turn out when `Cc1cc(C)cc(COC2C3CCN(CC3)C2C(Cc2ccccc2)c2ccccc2)c1` (stereo in doubt; 86) was run?
**A.** The pIC50 was 7.64.

**Q.** `FC(F)(F)c1cc(COC2C3CCN(CC3)C2C(Cc2ccccc2)c2ccccc2)cc(C(F)(F)F)c1` (stereo in doubt; 87) was tested. Which pIC50 (Substance-P receptor) did it give?
**A.** Its pIC50 is 8.41.

**Q.** `FC(F)(F)c1cc(COC2C3CCN(CC3)C2C(Cc2ccccc2)c2ccccc2)cc(C(F)(F)F)c1` (stereo in doubt; 88) was tested. Which pIC50 (Substance-P receptor) did it give?
**A.** Its pIC50 is 6.37.

**Q.** `FC(F)(F)c1cc(COC2C3CCN(CC3)C2C(Cc2ccccc2)c2ccccc2)cc(C(F)(F)F)c1` (stereo in doubt; 89) was tested. Which pIC50 (Substance-P receptor) did it give?
**A.** Its pIC50 is 8.00.

**Q.** With `Cc1cc(C)cc(COC2C3CCN(CC3)C2C(Cc2ccccc2)c2ccccc2)c1` (stereo in doubt; 90) as the molecule, how does the pIC50 (Substance-P receptor) read?
**A.** Its pIC50 is 6.45.

**Q.** Which results are given for `FC(F)(F)c1cc(CO[C@H]2C3CCN(CC3)[C@H]2C(c2ccccc2)c2ccccc2)cc(C(F)(F)F)c1` [L-709210]?
**A.** pIC50 (Substance-P receptor): 9.70; Inhibition (Cavia porcellus [3]): 59%; Inhibition (Cavia porcellus [1]): 76%; Inhibition (Cavia porcellus [4]): 92%; Inhibition (Cavia porcellus [5]): 6%; Inhibition (Cavia porcellus [6]): 100%
